Results: ChEMBL document CHEMBL4321805, “A Conformational Restriction Strategy for the Identification of a Highly Selective Pyrimido-pyrrolo-oxazine mTOR Inhibitor” (J Med Chem, 2019)

Tests used:
Settings in all cases: read-out: Stability
[1] = Stability in human hepatocytes assessed as parent compound remaining at 5 uM after 3 hrs by LC-MS analysis; format: ADME, cell-based, Hepatocyte
Outline: (§1)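 Cryopreserved hepatocytes in suspension (200 000 cells/well) in Williams medium E with 2 mM L-glutamine and 25 mM HEPES. Test item at a final 5 μM (0.5% DMSO). Sampled at 0, 15, 60, 90 and 180 min. Precipitated with ACN, then LC–MS. Controls: 7-ethoxycoumarin and hepatocyte-free medium; n = 2.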

[2] = Stability in CD-1 mouse hepatocytes assessed as parent compound remaining at 5 uM after 3 hrs by LC-MS analysis; format: ADME, cell-based, Hepatocyte; outline: as §1
[3] = Stability in Sprague-Dawley rat hepatocytes assessed as parent compound remaining at 5 uM after 3 hrs by LC-MS analysis; format: ADME, cell-based, Hepatocyte; outline: as §1
CYP1A1 = target: T1, CYP1A1 (Homo sapiens, UniProt P04798); assay: Drug metabolism assessed as recombinant human CYP1A1-mediated compound hydrolysis by measuring parent compound remaining incubated for 60 mins by LC-HRMS analysis; format: ADME
T1 sequence (P04798 whole entry): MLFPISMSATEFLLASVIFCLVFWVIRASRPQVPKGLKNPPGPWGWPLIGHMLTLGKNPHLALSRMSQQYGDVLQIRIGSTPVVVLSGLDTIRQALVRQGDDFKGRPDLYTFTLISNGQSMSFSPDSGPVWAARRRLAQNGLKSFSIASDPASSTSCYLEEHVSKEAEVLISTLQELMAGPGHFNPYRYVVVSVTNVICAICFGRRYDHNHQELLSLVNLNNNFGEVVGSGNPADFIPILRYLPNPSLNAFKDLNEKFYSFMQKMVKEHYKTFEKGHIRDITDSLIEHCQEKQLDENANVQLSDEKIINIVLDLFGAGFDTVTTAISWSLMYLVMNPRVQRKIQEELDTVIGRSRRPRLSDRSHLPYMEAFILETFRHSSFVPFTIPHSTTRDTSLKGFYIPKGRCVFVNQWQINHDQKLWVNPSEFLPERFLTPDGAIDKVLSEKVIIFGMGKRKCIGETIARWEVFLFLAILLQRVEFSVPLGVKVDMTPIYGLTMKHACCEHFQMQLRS
Outline: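 Human recombinant CYP1A1 or CYP1A2 Supersomes (25 pmol/mL) incubated with compound at 1 μM (0.25% DMSO) plus NADP+-regenerating cofactors at 37 °C for 60 min. Reaction stopped with ACN containing internal standard. Parent and metabolites expressed as percentage of total peak areas.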

C[C@@H]1COCCN1c1nc(-c2cnc(N)nc2)nc2c1C[C@@H]1COCCN21
remaining at 3 h, 5 µM [1]: 93.2% | remaining at 3 h, 5 µM [2]: 81.2% | remaining at 3 h, 5 µM [3]: 93.6% | remaining at 1 h (CYP1A1): 73.3%
